Calls of active or inactive are those of the source. The rule behind the calls is not given here.
Assays:
Rattus norvegicus [1] = test: Toxicity in Sprague-Dawley rat assessed as sebaceous gland atrophy at 30 to 100 mg/kg, po qd by 14-day multiple-dose toxicity study; type: organism-based; design: dose 30-100 mg/kg, route oral; details: in vivo
Procedure, shortened: (§1)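 Sprague−Dawley rats were dosed po once daily for 14 days. Clinical and histopathological findings were assessed, and plasma AUC was recorded for each dose.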

[2] = Oral Bioavailability in CD1 mouse at 0.3 mg/kg; type: ADME, organism-based; details: in vivo
[3] = AUC in CD1 mouse at 0.3 mg/kg, po; type: ADME, organism-based; design: dose 0.3 mg/kg, route oral; details: plasma
[4] = AUC in Sprague-Dawley rat at 5 mg/kg, po; type: ADME, organism-based; design: dose 5 mg/kg, route oral; details: plasma
Cynomolgus monkey [5] = test: Toxicity in cynomolgus monkey assessed as elevation of change in clinical parameters at 10 to 30 mg/kg/day, po qd by 21-day multiple-dose toxicity study relative to control; type: organism-based, Macaca fascicularis; design: route oral; details: in vivo
Procedure, shortened: (§2)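 Cynomolgus monkeys were dosed po once daily at 10 and 30 mg/kg for 21 days. ALT and AST levels, QTc intervals, and clinical and histopathological findings were assessed, and plasma AUC was recorded for each dose.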

Cynomolgus monkey [6] = test: Toxicity in cynomolgus monkey assessed as elevation of AST level at 10 to 30 mg/kg/day, po qd by 21-day multiple-dose toxicity study relative to control; type: organism-based, Macaca fascicularis; design: route oral; details: in vivo; procedure, shortened: as §2
[7] = Inhibition of rat small intestine microsomal MGAT by TLC technique in presence of monoacylglycerol and [14C] palmitoyl CoA; type: microsomes
[8] = Oral bioavailability in cynomolgus monkey at 5 mg/kg; type: ADME, organism-based, Macaca fascicularis; details: in vivo
[9] = target: T1, Diacylglycerol O-acyltransferase 2 (Homo sapiens, UniProt Q96PD7); test: Inhibition of human liver flag-tagged DGAT2 expressed in baculovirus infected insect cells after 2 hrs by SPA
T1 sequence (Q96PD7 whole entry): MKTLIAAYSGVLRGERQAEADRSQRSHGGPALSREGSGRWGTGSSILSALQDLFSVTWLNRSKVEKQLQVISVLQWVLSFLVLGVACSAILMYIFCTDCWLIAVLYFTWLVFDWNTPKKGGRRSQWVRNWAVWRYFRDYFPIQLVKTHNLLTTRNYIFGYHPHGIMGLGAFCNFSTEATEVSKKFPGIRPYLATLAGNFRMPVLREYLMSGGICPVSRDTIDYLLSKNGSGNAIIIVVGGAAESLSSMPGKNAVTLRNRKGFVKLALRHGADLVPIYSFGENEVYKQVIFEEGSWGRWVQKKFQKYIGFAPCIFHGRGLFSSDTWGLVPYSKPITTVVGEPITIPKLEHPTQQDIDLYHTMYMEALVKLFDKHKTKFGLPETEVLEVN

[10] = AUC in Sprague-Dawley rat at 10 mg/kg, po qd; type: ADME, organism-based; design: dose 10 mg/kg, route oral; details: plasma
Procedure, shortened: (§3)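 Sprague-Dawley rats dosed orally once daily for 14 days in a multiple-dose toxicity study at 10, 30 or 100 mg/kg. Plasma exposure was reported as AUC, and clinical and histopathological findings were recorded.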

[11] = Clearance in beagle dog at 0.2 mg/kg, iv; type: ADME, organism-based, Canis lupus familiaris; design: dose 0.2 mg/kg, route intravenous; details: in vivo
[12] = AUC in Sprague-Dawley rat at 30 mg/kg, po qd; type: ADME, organism-based; design: dose 30 mg/kg, route oral; details: plasma; procedure, shortened: as §3
Cynomolgus monkey [13] = test: Toxicity in cynomolgus monkey assessed as elevation of change in histopathological parameters at 10 to 30 mg/kg/day, po qd by 21-day multiple-dose toxicity study relative to control; type: organism-based, Macaca fascicularis; design: route oral; details: in vivo; procedure, shortened: as §2
[14] = Half life in beagle dog at 0.2 mg/kg, iv; type: ADME, organism-based, Canis lupus familiaris; design: dose 0.2 mg/kg, route intravenous; details: in vivo
[15] = Half life in Sprague-Dawley rat at 0.7 mg/kg, iv; type: ADME, organism-based; design: dose 0.7 mg/kg, route intravenous; details: in vivo
[16] = Oral bioavailability in Sprague-Dawley rat at 5 mg/kg; type: ADME, organism-based; details: in vivo
[17] = Volume of distribution at steady state in cynomolgus monkey at 0.5 mg/kg, iv; type: ADME, organism-based, Macaca fascicularis; design: dose 0.5 mg/kg, route intravenous; details: in vivo, read-out: Vdss
[18] = Inhibition of mouse liver microsomal GPAT by TLC technique in presence of glycerol-3-phosphate and [14C] palmitoyl CoA
[19] = AUC in Sprague-Dawley rat at 100 mg/kg, po qd; type: ADME, organism-based; design: dose 100 mg/kg, route oral; details: plasma; procedure, shortened: as §3
[20] = Clearance in Sprague-Dawley rat at 0.7 mg/kg, iv; type: ADME, organism-based; design: dose 0.7 mg/kg, route intravenous; details: in vivo
[21] = Clearance in rhesus monkey at 0.2 mg/kg, iv; type: ADME, organism-based, Macaca mulatta; design: dose 0.2 mg/kg, route intravenous; details: in vivo
[22] = target: T2, Diacylglycerol O-acyltransferase 2 (Homo sapiens) (UniProt Q96PD7); test: Inhibition of human liver flag-tagged DGAT2 expressed in baculovirus infected insect cells up to 10 uM after 2 hrs by SPA
T2 sequence (whole entry): T1 sequence (Q96PD7 whole entry)

[23] = AUC in Sprague-Dawley rat at 100 mg/kg, po; type: ADME, organism-based; design: dose 100 mg/kg, route oral; details: plasma
[24] = Half life in rhesus monkey at 0.2 mg/kg, iv; type: ADME, organism-based, Macaca mulatta; design: dose 0.2 mg/kg, route intravenous; details: in vivo
[25] = Drug metabolism in cynomolgus monkey liver S9 fraction assessed as 2-hydroxy compound formation by MS/MS analysis; type: ADME, subcellular, Macaca fascicularis
Rattus norvegicus [26] = species on record: Rattus norvegicus; test: Inhibition of rat small intestine microsomal MGAT up to 10 uM by TLC technique in presence of monoacylglycerol and [14C] palmitoyl CoA; type: microsomes
[27] = Half life in Sprague-Dawley rat at 1 mg/kg, iv; type: ADME, organism-based; design: dose 1 mg/kg, route intravenous; details: in vivo
[28] = Oral bioavailability in beagle dog at 5 mg/kg; type: ADME, organism-based, Canis lupus familiaris; details: in vivo
[29] = AUC in Sprague-Dawley rat at 30 mg/kg, po; type: ADME, organism-based; design: dose 30 mg/kg, route oral; details: plasma
[30] = Oral bioavailability in Sprague-Dawley rat at 2 mg/kg; type: ADME, organism-based; details: in vivo
Mus musculus = species on record: Mus musculus; test: Inhibition of mouse liver microsomal GPAT up to 10 uM by TLC technique in presence of glycerol-3-phosphate and [14C] palmitoyl CoA
Rattus norvegicus [31] = test: Reduction in plasma triglyceride level in Sprague-Dawley rat at 0.3 mg/kg, po treated 30 mins prior to olive oil administration measured 3 hrs post olive oil administration relative to vehicle-treated control; type: functional; design: scale not given: the % may be the effect or the level left
Procedure, shortened: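 Animals received vehicle or compound by oral gavage, then olive oil (5 mL/kg) by oral gavage 30 min later. Plasma triglycerides were measured before dosing and 3 h after the oil. The read-out was the change in TG from pre-dose, compared with vehicle-treated animals.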

Rattus norvegicus [32] = test: Toxicity in Sprague-Dawley rat assessed as change in histopathological parameters at 30 mg/kg, po by 14-day multiple-dose toxicity study; type: organism-based; design: dose 30 mg/kg, route oral; details: in vivo; procedure, shortened: as §1
[33] = AUC in cynomolgus monkey at 100 mg/kg, po administered as single dose relative to control; type: ADME, organism-based, Macaca fascicularis; design: dose 100 mg/kg, route oral; details: plasma
Procedure, shortened: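 Cynomolgus monkeys received a single oral dose of 100 mg/kg. Plasma AUC was recorded alongside plasma liver enzymes ALT and AST.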

Rattus norvegicus [34] = test: Toxicity in Sprague-Dawley rat assessed as sebaceous gland atrophy at 100 mg/kg, po by 14-day multiple-dose toxicity study; type: organism-based; design: dose 100 mg/kg, route oral; details: in vivo; procedure, shortened: as §1
[35] = Drug metabolism in Sprague-Dawley rat liver S9 fraction assessed as 2-hydroxy compound formation by MS/MS analysis; type: ADME, subcellular
[36] = Volume of distribution at steady state in rhesus monkey at 0.2 mg/kg, iv; type: ADME, organism-based, Macaca mulatta; design: dose 0.2 mg/kg, route intravenous; details: in vivo, read-out: Vdss
[37] = Volume of distribution at steady state in beagle dog at 0.5 mg/kg, iv; type: ADME, organism-based, Canis lupus familiaris; design: dose 0.5 mg/kg, route intravenous; details: in vivo, read-out: Vdss
[38] = Volume of distribution at steady state in Sprague-Dawley rat at 1 mg/kg, iv; type: ADME, organism-based; design: dose 1 mg/kg, route intravenous; details: in vivo, read-out: Vdss
[39] = Half life in beagle dog at 0.5 mg/kg, iv; type: ADME, organism-based, Canis lupus familiaris; design: dose 0.5 mg/kg, route intravenous; details: in vivo
[40] = Clearance in Sprague-Dawley rat at 1 mg/kg, iv; type: ADME, organism-based; design: dose 1 mg/kg, route intravenous; details: in vivo

CC1(C)Oc2nc(C(F)(F)F)nc(N)c2N=C1c1ccc2c(c1)CC[C@]21CC[C@@H](CC(=O)O)CC1
Activity (Rattus norvegicus [1]): Toxic | bioavailability [2]: 77% | AUC [3]: 341 ng·h/mL | AUC [4]: 22900 ng·h/mL | Activity (Cynomolgus monkey [5]): Non-toxic | Activity (Cynomolgus monkey [6]): Non-toxic | IC50 [7]: > 10 µM | bioavailability [8]: 99% | IC50 [9]: > 10 µM | AUC [10]: 11 µM·h | clearance [11]: 2.33 mL/min/kg | AUC [12]: 78 µM·h | Activity (Cynomolgus monkey [13]): Non-toxic | half-life [14]: 1.1 h | half-life [15]: 3.7 h | bioavailability [16]: 98% | Vd [17]: 0.44 L/kg | IC50 [18]: > 10 µM | AUC [19]: 677 µM·h | clearance [20]: 3.5 mL/min/kg

CC1(C)Oc2ncnc(N)c2N=C1c1ccc([C@H]2CC[C@H](CC(=O)O)CC2)cc1
clearance [21]: 3.67 mL/min/kg | inhibition [22]: inactive | AUC [23]: 3750 µM·h | half-life [24]: 1.8 h | Drug metabolism [25]: metabolite_detected | inhibition (Rattus norvegicus [26]): inactive | half-life [27]: 1.7 h | bioavailability [28]: 64% | AUC [29]: 913 µM·h | bioavailability [30]: 30% | inhibition (Mus musculus): inactive | Activity (Rattus norvegicus [31]): 88% | Activity (Rattus norvegicus [32]): Non-toxic | AUC [33]: 1420 µM·h | Activity (Rattus norvegicus [34]): Toxic | Drug metabolism [35]: metabolite_detected | Vd [36]: 0.46 L/kg | Vd [37]: 1.9 L/kg | Vd [38]: 1.65 L/kg | half-life [39]: 2.4 h | clearance [40]: 9.17 mL/min/kg

Source: ChEMBL document CHEMBL3232847, “Discovery of 6-phenylpyrimido[4,5-b][1,4]oxazines as potent and selective acyl CoA:diacylglycerol acyltransferase 1 (DGAT1) inhibitors with in vivo efficacy in rodents” (J Med Chem, 2014)
